Results on 13 molecules are retold here after ChEMBL document CHEMBL1147039, “Disrupting antibiotic resistance propagation by inhibiting the conjugative DNA relaxase” (Proc Natl Acad Sci U S A, 2007).

The EC50 is the concentration at which the effect is half-maximal. For orientation: Ki means the equilibrium dissociation constant of an inhibitor or competing ligand from its target. As a reminder, the Km is the concentration of substrate that gives half-maximal velocity. What is called Vmax is the top rate of the reaction or transport when substrate is in excess.

Data set [1] has as its system Escherichia coli. In words: Inhibition of conjugate DNA transfer between tetracycline-resistant F plasmid positive Escherichia coli JS10 to streptomycin-resistant F plasmid deficient Escherichia coli JS4. In kind it is functional, organism-based. The gist of the method:
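F+ donor and F− recipient E. coli were mixed 1:9 in dilute liquid medium with increasing inhibitor concentrations for 100 min. Inhibitor was removed before transconjugants were selected with antibiotics. Transconjugants were counted as colonies on agar, or by oxygen-biosensor fluorescence in antibiotic medium. EC50 for DNA transfer was derived from the counts.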

Data set [2] concerns Escherichia coli. In words: Selectivity ratio, ratio of EC50 for Escherichia coli JS10 to ratio of EC50 for inhibition of conjugate DNA transfer between Escherichia coli JS10 and Escherichia coli JS4. The class given is functional. In outline:
(§1)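 Each ratio divides one EC50 by another. The EC50s come from 100-min inhibitor exposures: separate donor and recipient survival assays, and a 1:9 donor:recipient liquid mating assay. Viable or transconjugant cells were counted on selective agar or by oxygen-quenched fluorescence in antibiotic medium.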

Data set [3] deals with Type IV secretion-like conjugative transfer relaxase protein TraI (Escherichia coli (strain SMS-3-5 / SECEC)), B1LRJ1 [Y16F]. As to the kind of experiment: (§2) Inhibition of Escherichia coli F plasmid TraI relaxase Y16F mutant assessed as oriT ssDNA cleavage at 200 nM.
For data set [4], the system named is Escherichia coli. As to the kind of experiment: Selectivity ratio, ratio of EC50 for inhibition of conjugate DNA transfer between Escherichia coli JS10 and Escherichia coli JS4 to EC50 for Escherichia coli JS10. In kind it is functional. In outline:
as §1

Data set [5] relates to Escherichia coli. In words: Cytotoxicity against tetracycline-resistant F plasmid positive Escherichia coli JS10. The class given is functional, organism-based. The gist of the method: (§3)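 Donor and recipient strains were kept separate and exposed to inhibitor for 100 min. Inhibitor was added at the start and removed before selection. Surviving cells were counted on antibiotic-selective agar plates, or in antibiotic-containing medium by an oxygen-quenched fluorophore gel assay in which fluorescence is proportional to live cells. EC50 was determined from cell counts.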

In data set [6] the test system is Escherichia coli. In words: Selectivity ratio, ratio of EC50 for Escherichia coli JS4 to ratio of EC50 for inhibition of conjugate DNA transfer between Escherichia coli JS10 and Escherichia coli JS4. The class given is functional. In outline: as §1
Data set [7] has as its system Escherichia coli. As to the kind of experiment: Selectivity ratio, ratio of EC50 for Escherichia coli JS4 to EC50 for Escherichia coli JS10. In kind it is functional. The gist of the method:
as §1

Data set [8] deals with Type IV secretion-like conjugative transfer relaxase protein TraI (Escherichia coli (strain SMS-3-5 / SECEC)), B1LRJ1 [Y16F]. The data set is described as §2. The source holds these as a separate data set.
For data set [9], the target named is T1, Type IV secretion-like conjugative transfer relaxase protein TraI (Escherichia coli (strain SMS-3-5 / SECEC), UniProt B1LRJ1, Y16F). As to the kind of experiment: Inhibition of Escherichia coli F plasmid TraI relaxase Y16F mutant assessed as oriT ssDNA cleavage by competitive inhibition assay. The gist of the method:
(§4)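 Truncated F plasmid TraI (residues 1–300, Y16F) was expressed in E. coli at 30°C as an intein–chitin-binding-domain fusion, purified on chitin resin and released by DTT cleavage. Biotinylated oriT ssDNA was either fluorescein end-labelled or hybridised after the reaction to an end-labelled probe. Reactions ran at 37°C, were stopped with SDS/EDTA at 80°C, and were read on streptavidin-coated plates.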

Data set [10] concerns Escherichia coli. As to the kind of experiment: Cytotoxicity against streptomycin-resistant F plasmid deficient Escherichia coli JS4. The class given is functional, organism-based. In outline: as §3
Data set [11] deals with T1, Type IV secretion-like conjugative transfer relaxase protein TraI. As to the kind of experiment: Inhibition of Escherichia coli F plasmid TraI relaxase Y16F mutant assessed as oriT ssDNA cleavage by uncompetitive inhibition assay. In outline: as §4
Substrate in data set [12]: O=P(O)(O)NP(=O)(O)O
As to the kind of experiment: Activity of Escherichia coli F plasmid TraI relaxase Y16F mutant assessed as oriT ssDNA cleavage. The gist of the method:
as §4

Active and inactive are the calls of the source. The calls are words filed in the database; no cut-off is given here.

Consider `COP(=O)(OC)c1ccccc1P(=O)(OC)OC`, for which the values for the EC50 in [1] and in data set [5] were 14 µM and 0.068 µM, respectively. In addition, the “Ratio EC50” value amounted to 0.0048 in data set [2], 210 in [4], 7100 in data set [6] and 1500000 in [7]. For the same molecule, the outcome in data set [3] was inactive.
As to `CC1(C)S[C@@H]2[C@H](NC(=O)[C@H](N)c3ccccc3)C(=O)N2[C@H]1C(=O)O`, the result in data set [3] was inactive.
Regarding `NCCCCCC(O)(P(=O)(O)O)P(=O)(O)O`, the result in data set [8] and in data set [3] was inactive.
Take `O=C(O)CN(CP(=O)(O)O)CP(=O)(O)O`: the result in [3] was inactive.
The same measure, in the same setting: the same measure for `O=P(O)(O)CCCCP(=O)(O)O`: “inactive”.
For `O=P(O)(O)CN(CP(=O)(O)O)CP(=O)(O)O`, the outcome in [3] was inactive.
For the molecule `O=P(O)(O)C(Cl)(Cl)P(=O)(O)O` [CLODRONIC ACID], the concentration for a half-maximal effect (EC50) amounted to 0.11 µM in [1], 3000 µM in [10] and 9 µM in [5]. Moreover, in data set [8], the result was Active. Besides, the Ki in data set [9] was 0.003 µM. Moreover, the “Ratio EC50” value in [2] was determined as 78; in data set [4], 0.013; in data set [6], 26000; in data set [7] it was 330. Moreover, the outcome in data set [3] was inactive.
As for `CC(O)(P(=O)(O)O)P(=O)(O)O` [ETIDRONIC ACID], the EC50 turned out to be 0.33 µM in data set [1], 370 µM in data set [10] and 10 µM in data set [5]. In addition, the outcome in [8] was Active. The Ki in [9] came out at 0.003 µM. Besides, the “Ratio EC50” value is given as 30 in data set [2], 0.034 in [4], 1100 in data set [6] and 38 in [7]. Moreover, the outcome in data set [3] was inactive.
Consider `O=P(O)(O)NP(=O)(O)O` [IMIDODIPHOSPHATE], for which the EC50 in [1] came out at 10 µM; in data set [10], 620 µM; in [5] it was 0.43 µM. For the same molecule, the inhibition constant (Ki) in data set [9] worked out at 0.002 µM; in data set [11], 0.0027 µM. In addition, the “Ratio EC50” value is listed as 0.014 in data set [2], 20 in data set [6] and 1400 in data set [7]. Also, the outcome in [3] was inactive.
In the case of `O=P(O)(O)CNCP(=O)(O)O` [IMINOBIS(METHYLPHOSPHONIC ACID)], the results for the concentration for a half-maximal effect (EC50) in data set [1], in data set [10] and in data set [5] were 0.58 µM, 5000 µM and 0.016 µM, respectively. Further, the “Ratio EC50” value came out at 0.028 in [2], 36 in data set [4], 9000 in [6] and 330000 in data set [7]. In addition, the outcome in [3] was inactive.
As for `O=P(O)(O)CP(=O)(O)O` [MEDRONIC ACID], the figures for the half-maximal effective concentration (EC50) in data set [1], in data set [10] and in data set [5] were 0.35 µM, 870 µM and 0.51 µM, respectively. For the same molecule, in data set [9], the Ki is 0.003 µM. In addition, the “Ratio EC50” value in data set [2] was 1.5; in data set [4] it was 0.68; in [6], 20; in [7], 1700. The result in data set [3] was inactive.
Take `NCCC(O)(P(=O)(O)O)P(=O)(O)O` [PAMIDRONIC ACID]: the EC50 in data set [1], in data set [10] and in data set [5] was above 10000 µM throughout. For the same molecule, the outcome in data set [8] and in data set [3] was inactive.

B1: Type IV secretion-like conjugative transfer relaxase protein TraI (Escherichia coli (strain SMS-3-5 / SECEC)), B1LRJ1 Y16F (protein)
chain: MMSIAQVRSAGSAGNFYTDKDNYYVLGSMGERWAGRGAEQLGLQGSVDKDVFTRLLEGRLPDGADLSRMQDGSNKHRPGYDLTFSAPKSVSMMAMLGGDKRLIDAHNQAVDFAVRQVEALASTRVMTDGQSETVLTGNLVMALFNHDTSRDQEPQLHTHAVVANVTQHNGEWKTLSSDKVGKTGFIENVYANQIAFGRLYREKLKEQVEALGYETEVVGKHGMWEMPGVPVEAFSGRSQTIREAVGEDASLKSRDVAALDTRKSKQHVDPEIKMTEWMQTLKETGFDIRAYRDAAEQRAYTRTQTPGPASQDGPDVQQAVTQAIAGLSERKVQFTYTDVLARTVGILPPEAGVIERARAGIDEAISREQLIPLDREKGLFTSGIHVLDELSVRALSRDIMKQNRVTVHPEKSVPRTAGYSDAVSVLAQDRPSLAIVSGQGGAAGQRERVAELVMMAREQGREVQIIAADRRSQMNLKQDERLSGELITGRRQLLEGMAFTPGSTVIVDQGEKLSLKETLTLLDGAARHNVQVLITDSGQRTGTGSALMAMKDAGVNTYRWQGGEQRPATIISEPDRNVRYARLAGDFAASVKAGEESVAQVSGVREQAILTQAIRSELKTQGVLGHQEVTMTALSPVWLDSRSRYLRDMYRPGMVMEQWNPETRSHDRYVIDRVTAQSHSLTLRDAQGETQVVRISSLDSSWSLFRPEKMPVADGERLRVTGKIPGLRVSGGDRLQVASVSEDAMTVVVPGRAEPASLPVADSPFTALKLENGWVETPGHSVSDSAKVFAAVTQMAMDNATLNGLARSGRDVRLYSSLDETRTAEKLARHPSFTVVSEQIKAHAGETSLETSISLQKAGLHTPAQQAIHLALPVLESKKLAFSMVDLLTEAKSFAAEGTGFTELGGEINAQIKRGDLLYVDVAKGYGTGLLVSRASYEAEKSILRHILEGKEAVTPLMERVPGELMEKLTSGQRAATRMILETSDRFTVVQGYAGVGKTTQFRAVMSAVNMLPESMRPRVVGLGPTHRAVGEMRSAGVDAQTLASFLHDTQLQQRSGETPDFSNTLFLLDESSMVGNTDMARAYALIAAGGGRAVASGDTDQLQAIAPGQPFRLQQTRSAADVAIMKEIVRQTPELREAVYNLINRDVERALSGLERVKPSQVPRLEGAWAPEHSVMEFSHSQEAKLAEAQQKAMLKGEAFPDVPMTLYEAIVRDYTGRTPEAREQTLIVTHLNEDRRVLNSMIHDAREKAGELGKEQVMVPVLNTANIRDGELRRLSTWETHRDALVLVDNVYHRIAGISKDDGLITLEDAEGNTRLISPREAVAEGVTLYTPDTIRVGTGDRMRFTKSDRERGYVANSVWTVTAVSGDSVTLSDGQQTRVIRPGQERAEQHIDLAYAITAHGAQGASETFAIALEGTEGNRKQMAGFESAYVALSRMKQHVQVYTDNRQGWTDAINNAVQKGTAHDVFEPKPDREVMNAERLFSTARELRDVAAGRAVLRQAGLAGGDSPARFIAPGRKYPQPYVALPAFDRNGKSAGIWLNPLTTDDGNGLRGFSGEGRVKGSGDAQFVALQGSRNGESLLADNMQEGVRIARDNPDSGVVVRIAGEGRPWNPGAITGGRVWGDIPDNSVQPGAGNGEPVTAEVLAQRQAEEAIRRETERRADEIVRKMAENKPDLPDGKTEQAVREIAGQERDRAAITEREAALPESVLRESQREREAVREVARENLLQERLQQMERDMVRDLQKEKTLGGD
Regarding B1, in data set [12], the Michaelis constant (Km) is 0.294 µM and the Vmax is 0.51 nM/s.
